Data: ChEMBL document CHEMBL4312003, “Optimization of biaryloxazolidinone as promising antibacterial agents against antibiotic-susceptible and antibiotic-resistant gram-positive bacteria” (Eur J Med Chem, 2020)
Values after ≈ are worked out from the molar mass of the structure shown.

Experiments:
Staphylococcus aureus [1] = assay: Antibacterial activity against Staphylococcus aureus ATCC 29213 assessed as complete reduction in bacterial cell growth by CLSI protocol based broth liquid microdilution method; type: functional
In short: (§1)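 Broth liquid microdilution per CLSI guidelines; isolates identified on an automated MicroScan system before testing. MIC taken as lowest concentration giving total inhibition of bacterial growth, reported in μg/mL. S. aureus ATCC29213 run as the control strain.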

Staphylococcus aureus [2] = assay: Antibacterial activity against methicillin-resistant Staphylococcus aureus assessed as complete reduction in bacterial cell growth by CLSI protocol based broth liquid microdilution method; type: functional; in short: as §1
Staphylococcus aureus [3] = assay: Antibacterial activity against methicillin-sensitive Staphylococcus aureus assessed as complete reduction in bacterial cell growth by CLSI protocol based broth liquid microdilution method; type: functional; in short: as §1
Enterococcus faecalis [4] = assay: Antibacterial activity against linezolid-resistant Enterococcus faecalis assessed as complete reduction in bacterial cell growth by CLSI protocol based broth liquid microdilution method; type: functional; in short: as §1
Enterococcus faecium [5] = assay: Antibacterial activity against vancomycin-resistant Enterococcus faecium assessed as complete reduction in bacterial cell growth by CLSI protocol based broth liquid microdilution method; type: functional; in short: as §1
Staphylococcus aureus [6] = assay: Antibacterial activity against clinical isolates of methicillin-resistant Staphylococcus aureus assessed as complete reduction in bacterial cell growth by CLSI protocol based broth liquid microdilution method; type: functional; in short: as §1
Staphylococcus aureus [7] = assay: Antibacterial activity against clinical isolates of methicillin-sensitive Staphylococcus aureus assessed as reduction in bacterial cell growth by CLSI protocol based broth microdilution method; type: functional; in short: as §1
Enterococcus faecalis [8] = assay: Antibacterial activity against clinical isolates of linezolid-resistant Enterococcus faecalis assessed as complete reduction in bacterial cell growth by CLSI protocol based broth liquid microdilution method; type: functional; in short: as §1
Enterococcus faecium [9] = assay: Antibacterial activity against clinical isolates of vancomycin-resistant Enterococcus faecium assessed as complete reduction in bacterial cell growth by CLSI protocol based broth liquid microdilution method; type: functional; in short: as §1
[10] = Stability in simulated gastric acid assessed as compound remaining at pH 1.2 incubated for 0.5 hrs; type: ADME; conditions: read-out: Stability
[11] = Stability in simulated gastric acid assessed as compound remaining at pH 1.2 incubated for 1 hr; type: ADME; conditions: read-out: Stability
[12] = Stability in simulated gastric acid assessed as compound remaining at pH 1.2 incubated for 1.5 hrs; type: ADME; conditions: read-out: Stability
[13] = Stability in simulated gastric acid assessed as compound remaining at pH 1.2 incubated for 2 hrs; type: ADME; conditions: read-out: Stability
[14] = Solubility of compound in water by UV spectrophotometric analysis; type: physicochemical
HepG2 = assay: Cytotoxicity against human HepG2 cells assessed as reduction in cell viability incubated for 48 hrs by MTT assay; type: cell-based; conditions: HepG2, 48 h
In short: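 HepG2 cells were grown in RPMI1640 with 10% FBS and plated at about 4×10^4 cells/well in MEM. After 24 h at 37 °C in 5% CO2, compounds were added at the indicated final concentrations for 48 h. MTT was added (0.5 mg/mL final) for 4 h at 37 °C and the formazan dissolved in DMSO. Absorbance was read at 492 nm (630 nm reference). Each compound was tested three times; IC50 given as mean ± SD.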

[15] = Stability in human liver microsomes assessed as half life at 1.5 uM preincubated for 5 mins with NADPH and measured after 45 mins by LC/MS analysis; type: ADME, Microsome
In short: (§2)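 Compound solution at 1.5 µM with 0.75 mg/mL microsomes (before NADPH addition) was preincubated 5 min at 37 °C. Reactions were started with NADPH (6 mM stock). Samples were quenched with acetonitrile containing internal standard at 0, 5, 15, 30 and 45 min, then centrifuged, and the supernatant was diluted with water for LC/MS. Runs were in duplicate. T1/2 = ln2/k from the log-linear slope, and CLint was derived from T1/2.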

[16] = Stability in human liver microsomes assessed as intrinsic clearance at 1.5 uM preincubated for 5 mins with NADPH and measured after 45 mins by LC/MS analysis; type: ADME, Microsome; conditions: read-out: CLH; in short: as §2
[17] = Stability in human liver microsomes assessed as compound remaining at 1.5 uM preincubated for 5 mins with NADPH and measured after 45 mins by LC/MS analysis; type: ADME, Microsome; in short: as §2
MAO-A = biological target: T1, MAO-A (Homo sapiens, UniProt P21397); assay: Inhibition of recombinant human MAO-A (active motif 31502) at 30 uM using luciferin as substrate incubated for 15 mins followed by substrate addition and measured after 60 mins by luminescence based method relative to control; conditions: probe luciferin
T1 sequence (P21397 whole entry): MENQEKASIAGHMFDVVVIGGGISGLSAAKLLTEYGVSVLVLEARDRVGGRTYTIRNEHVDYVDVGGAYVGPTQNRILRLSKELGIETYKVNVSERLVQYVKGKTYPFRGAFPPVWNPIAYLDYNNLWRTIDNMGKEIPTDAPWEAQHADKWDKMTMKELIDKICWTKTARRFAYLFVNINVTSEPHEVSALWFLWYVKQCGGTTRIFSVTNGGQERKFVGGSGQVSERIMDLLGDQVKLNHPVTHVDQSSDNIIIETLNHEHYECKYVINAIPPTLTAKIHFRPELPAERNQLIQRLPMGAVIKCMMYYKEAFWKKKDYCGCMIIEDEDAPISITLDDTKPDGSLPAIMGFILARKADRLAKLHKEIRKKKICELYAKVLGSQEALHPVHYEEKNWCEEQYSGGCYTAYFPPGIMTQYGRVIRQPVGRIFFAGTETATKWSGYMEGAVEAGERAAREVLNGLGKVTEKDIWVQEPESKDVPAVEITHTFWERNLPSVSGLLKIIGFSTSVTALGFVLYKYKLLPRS
In short: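 Recombinant human MAO-A was measured with the MAO-Glo kit, modified. Compounds were in DMSO (1% DMSO final) and preincubated with enzyme 15 min at room temperature. Luciferin-derivative substrate was then added and the reaction run 60 min at room temperature. Luciferase detection reagent was added for 20 min and luminescence read. Buffer without enzyme served as the 100% inhibition control; DMSO alone as the no-inhibition control. Percent inhibition = (Max − signal)/(Max − Min)×100.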

Staphylococcus aureus [18] = assay: Potency index, ratio of rade-zolid MIC to compound MIC for antibacterial activity against Staphylococcus aureus ATCC 29213 by CLSI protocol based broth liquid microdilution method; type: functional
Staphylococcus aureus [19] = assay: Potency index, ratio of rade-zolid MIC to compound MIC for antibacterial activity against methicillin-sensitive Staphylococcus aureus by CLSI protocol based broth liquid microdilution method; type: functional
Enterococcus faecalis [20] = assay: Potency index, ratio of rade-zolid MIC to compound MIC for antibacterial activity against linezolid-resistant Enterococcus faecalis by CLSI protocol based broth liquid microdilution method; type: functional
Enterococcus faecium [21] = assay: Potency index, ratio of rade-zolid MIC to compound MIC for antibacterial activity against vancomycin-resistant Enterococcus faecium by CLSI protocol based broth liquid microdilution method; type: functional
[22] = Metabolic stability in rat assessed as half life measured after intragastric administration; type: ADME; conditions: in vivo, po
[23] = Drug metabolism in rat plasma assessed as N-[[(5S)-3-[3-fluoro-4-[3-hydroxy-4-[(E)-(4-methylpiperazin-1-yl)iminomethyl]phenyl]phenyl]-2-oxo-oxazolidin-5-yl]methyl]acetamide formation administered vig ig route measured by UPLC-QTOF/MS analysis; type: ADME; conditions: po
[24] = Drug metabolism in rat plasma assessed as N-[[(5S)-3-[3-fluoro-4-[4-[(E)-piperazin-1-yliminomethyl]phenyl]phenyl]-2-oxo-oxazolidin-5-yl]methyl]acetamide formation administered vig ig route measured by UPLC-QTOF/MS analysis; type: ADME; conditions: po
[25] = Drug metabolism in rat plasma assessed as N-[[(5S)-3-[3-fluoro-4-(4-formylphenyl)phenyl]-2-oxo-oxazolidin-5-yl]methyl]acetamide formation administered vig ig route measured by UPLC-QTOF/MS analysis; type: ADME; conditions: po
[26] = Drug metabolism in rat plasma assessed as 4-[4-[(5S)-5-(acetamidomethyl)-2-oxo-oxazolidin-3-yl]-2-fluoro-phenyl]benzoic acid formation administered vig ig route measured by UPLC-QTOF/MS analysis; type: ADME; conditions: po
Staphylococcus aureus [27] = assay: Potency index, ratio of MIC of linezolid to MIC of compound for antibacterial activity against clinical isolates of methicillin-sensitive Staphylococcus aureus by CLSI protocol based broth liquid microdilution method; type: functional

Row | SMILES | MIC (Staphylococcus aureus [1]) | MIC (Staphylococcus aureus [2]) | MIC (Staphylococcus aureus [3]) | MIC (Enterococcus faecalis [4]) | MIC (Enterococcus faecium [5]) | MIC (Staphylococcus aureus [7]) | MIC (Enterococcus faecalis [8]) | MIC (Enterococcus faecium [9]) | remaining at 0.5 h [10] | remaining at 1 h [11] | remaining at 1.5 h [12] | remaining at 2 h [13] | solubility [14] | IC50 (HepG2) | CLint scaled at 1.5 µM [16] | inhibition at 1 h, 30 µM (MAO-A) | Ratio (Staphylococcus aureus [18]) | Ratio (Staphylococcus aureus [19]) | Ratio (Enterococcus faecalis [20]) | Ratio (Enterococcus faecium [21]) | other results
1 | CC(=O)NC[C@H]1CN(c2ccc(-c3ccc(/C=N/N4CCN(C)CC4)nc3)c(F)c2)C(=O)O1 | 0.125 µg/mL (≈ 0.275 µM) | 0.125 µg/mL (≈ 0.275 µM) | 0.125 µg/mL (≈ 0.275 µM) | 0.25 µg/mL (≈ 0.55 µM) | 0.25 µg/mL (≈ 0.55 µM) | 2 µg/mL (≈ 4.4 µM) | 0.25 to 0.5 µg/mL (≈ 0.55 to 1.1 µM) | 0.25 to 0.5 µg/mL (≈ 0.55 to 1.1 µM) | 98.3% | 96.8% | 96.2% | 95.8% | 63 µg/mL (≈ 139 µM) | > 25 µM | 17.2 mL/min/kg | 79% | 2 - 4 | 2 - 4 | 2 - 4 | 2 - 4 | MIC (Staphylococcus aureus [6]): 2 µg/mL (≈ 4.4 µM); half-life at 1.5 µM ([15]; liver microsomes): 1.68 h; remaining at 0.75 h, 1.5 µM ([17]; liver microsomes, read-out: Stability): 74.9%
2 | CC(=O)NC[C@H]1CN(c2ccc(-c3ccc(/C=N/N4CCN(C)CC4)cc3)c(F)c2)C(=O)O1 | – | – | – | – | – | – | – | – | – | – | – | – | 11.9 µg/mL (≈ 26.2 µM) | – | – | – | – | – | – | – | half-life [22]: 2.7 h; Drug metabolism [23]: Metabolite_Detected; Drug metabolism [24]: Metabolite_Detected; Drug metabolism [25]: Metabolite_Detected; Drug metabolism [26]: Metabolite_Detected
3 | CC(=O)NC[C@H]1CN(c2ccc(-c3ccc(/C=N/N4CCSCC4)nc3)c(F)c2)C(=O)O1 | 0.125 µg/mL (≈ 0.273 µM) | 0.125 µg/mL (≈ 0.273 µM) | 0.25 µg/mL (≈ 0.546 µM) | 0.25 µg/mL (≈ 0.546 µM) | 0.25 µg/mL (≈ 0.546 µM) | 0.25 to 0.5 µg/mL (≈ 0.546 to 1.09 µM) | 0.5 µg/mL (≈ 1.09 µM) | 1 µg/mL (≈ 2.19 µM) | 99.4% | 99% | 98.6% | 98% | 57 µg/mL (≈ 125 µM) | > 25 µM | 90.3 mL/min/kg | 75% | 2 - 4 | 2 - 4 | 2 - 4 | 2 - 4 | t1/2 ([15]; microsomes, 0.75 h, 1.5 µM): 0.3207 h; Stability ([17]; microsomes, 0.75 h, 1.5 µM): 0.62%
4 | CC(=O)NC[C@H]1CN(c2ccc(-c3ccc(/C=N/N4CCSCC4)c(O)c3)c(F)c2)C(=O)O1 | 0.125 µg/mL (≈ 0.265 µM) | 0.125 µg/mL (≈ 0.265 µM) | 0.125 µg/mL (≈ 0.265 µM) | 0.125 µg/mL (≈ 0.265 µM) | 0.125 µg/mL (≈ 0.265 µM) | 0.125 to 0.25 µg/mL (≈ 0.265 to 0.529 µM) | 0.125 to 0.25 µg/mL (≈ 0.265 to 0.529 µM) | 0.125 to 0.25 µg/mL (≈ 0.265 to 0.529 µM) | 96% | 94.6% | 82.9% | 75.9% | – | > 25 µM | – | 62% | – | – | – | – | Ratio (Staphylococcus aureus [27]): 4 - 32
